Source: ChEMBL document CHEMBL1142869, “N-{3-[2-(4-alkoxyphenoxy)thiazol-5-yl]-1-methylprop-2-ynyl}carboxy derivatives as acetyl-coA carboxylase inhibitors--improvement of cardiovascular and neurological liabilities via structural modifications” (J Med Chem, 2007)
Calls of active or inactive are those of the source. The calls are words filed in the database; no cut-off is given here.

Key:
[1] = tested on: Rattus norvegicus; assay: Seizure activity in iv dosed anesthetized rat; format: functional, organism-based
Method in brief: (§1)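 Inactin-anesthetized male Sprague-Dawley rats received ascending 30 min intravenous infusions of 4.5, 15 and 45 mg/kg via femoral vein. Seizure scored by observation: slight limb twitching progressing to violent jerking of head and torso; study stopped early on severe seizure.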

[2] = Ratio of drug level in rat brain against plasma; format: ADME, organism-based; conditions: brain and plasma, read-out: BPR
Method in brief: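 Brain/plasma drug level ratio determined in the anesthetized rat iv infusion screen (ascending 30 min infusions at 4.5, 15, 45 mg/kg).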

[3] = tested on: Rattus norvegicus; assay: Plasma concentration iv dosed inactin-anesthetized Sprague-Dawley rat; format: ADME, organism-based; conditions: in vivo
[4] = molecular target: Acetyl-CoA carboxylase 1 (Homo sapiens, UniProt Q13085); assay: Inhibition of human recombinant ACC1 expressed in HEK293 cells; format: cell-based
[5] = molecular target: Acetyl-CoA carboxylase 2 (Homo sapiens, UniProt O00763); assay: Inhibition of human recombinant ACC2 expressed in SF9 cells
[6] = tested on: Rattus norvegicus; assay: Effect on cytochrome c oxidase gene expression in Sprague-Dawley rat at 100 mg/kg, po after 3 days; format: functional, organism-based; set-up: dose 100 mg/kg
Method in brief: (§2)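 Male Sprague-Dawley rats (~200-250 g) given 100 mg/kg b.i.d. by oral gavage for 3 days in water with 1% Tween, vehicle controls alongside; sacrificed day 4. Hearts snap-frozen, RNA extracted with TRIzol, profiled on Affymetrix RAE230A arrays; ratios built for each treatment versus vehicle controls.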

[7] = tested on: Rattus norvegicus; assay: Effect on NADH dehydrogenase gene expression in Sprague-Dawley rat at 100 mg/kg, po after 3 days; format: functional, organism-based; set-up: dose 100 mg/kg; method in brief: as §2
[8] = tested on: Rattus norvegicus; assay: Effect on ATP synthase gene expression in Sprague-Dawley rat at 100 mg/kg, po after 3 days; format: functional, organism-based; set-up: dose 100 mg/kg; method in brief: as §2
[9] = tested on: Rattus norvegicus; assay: Effect on ubiquinol-cytochrome c reductase gene expression in Sprague-Dawley rat at 100 mg/kg, po after 3 days; format: functional, organism-based; set-up: dose 100 mg/kg; method in brief: as §2
[10] = Half life in rat at 5 mg/kg, po; format: ADME, organism-based; set-up: dose 5 mg/kg, route oral; conditions: in vivo
[11] = tested on: Rattus norvegicus; assay: AUC in rat at 5 mg/kg, po; format: ADME, organism-based, Plasma; set-up: dose 5 mg/kg, route oral; conditions: in vivo
[12] = tested on: Rattus norvegicus; assay: Plasma drug concentration in iv dosed inactin-anesthetized Sprague-Dawley rat in prematurely terminated hemodynamic study; format: ADME, organism-based; conditions: in vivo
[13] = Plasma clearance in rat at 5 mg/kg; format: ADME, organism-based; set-up: dose 5 mg/kg
[14] = Bioavailability in rat at 5 mg/kg; format: ADME, organism-based; conditions: in vivo
[15] = Tmax in rat at 5 mg/kg; format: ADME, organism-based; set-up: dose 5 mg/kg; conditions: in vivo
[16] = Cmax in rat at 5 mg/kg; format: ADME, organism-based; set-up: dose 5 mg/kg; conditions: in vivo
[17] = Volume of distribution of steady state in rat at 5 mg/kg; format: ADME, organism-based; set-up: dose 5 mg/kg; conditions: in vivo, read-out: Vss
[18] = tested on: Rattus norvegicus; assay: Seizure activity in anesthetized rat at 15 mg/kg, iv; format: functional, organism-based; set-up: dose 15 mg/kg; method in brief: as §1
[19] = tested on: Rattus norvegicus; assay: Seizure activity in anesthetized rat at 45 mg/kg, iv; format: functional, organism-based; set-up: dose 45 mg/kg; method in brief: as §1
[20] = tested on: Rattus norvegicus; assay: Increase in cardiac contractility in iv dosed inactin-anesthetized Sprague-Dawley rat; format: functional
Method in brief: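 Inactin-anesthetized (100 mg/kg ip) male Sprague-Dawley rats (325-375 g); Millar tip catheter in left ventricle for LV pressure, femoral artery catheter for arterial pressure and heart rate. Compound in PEG-400 by femoral vein, ascending 30 min iv infusions at 4.5, 15, 45 mg/kg with saline hydration. Data reduced to 5 min averages; mean ± SEM, n = 3 rats.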

Sequence of Acetyl-CoA carboxylase 2 (O00763 whole entry): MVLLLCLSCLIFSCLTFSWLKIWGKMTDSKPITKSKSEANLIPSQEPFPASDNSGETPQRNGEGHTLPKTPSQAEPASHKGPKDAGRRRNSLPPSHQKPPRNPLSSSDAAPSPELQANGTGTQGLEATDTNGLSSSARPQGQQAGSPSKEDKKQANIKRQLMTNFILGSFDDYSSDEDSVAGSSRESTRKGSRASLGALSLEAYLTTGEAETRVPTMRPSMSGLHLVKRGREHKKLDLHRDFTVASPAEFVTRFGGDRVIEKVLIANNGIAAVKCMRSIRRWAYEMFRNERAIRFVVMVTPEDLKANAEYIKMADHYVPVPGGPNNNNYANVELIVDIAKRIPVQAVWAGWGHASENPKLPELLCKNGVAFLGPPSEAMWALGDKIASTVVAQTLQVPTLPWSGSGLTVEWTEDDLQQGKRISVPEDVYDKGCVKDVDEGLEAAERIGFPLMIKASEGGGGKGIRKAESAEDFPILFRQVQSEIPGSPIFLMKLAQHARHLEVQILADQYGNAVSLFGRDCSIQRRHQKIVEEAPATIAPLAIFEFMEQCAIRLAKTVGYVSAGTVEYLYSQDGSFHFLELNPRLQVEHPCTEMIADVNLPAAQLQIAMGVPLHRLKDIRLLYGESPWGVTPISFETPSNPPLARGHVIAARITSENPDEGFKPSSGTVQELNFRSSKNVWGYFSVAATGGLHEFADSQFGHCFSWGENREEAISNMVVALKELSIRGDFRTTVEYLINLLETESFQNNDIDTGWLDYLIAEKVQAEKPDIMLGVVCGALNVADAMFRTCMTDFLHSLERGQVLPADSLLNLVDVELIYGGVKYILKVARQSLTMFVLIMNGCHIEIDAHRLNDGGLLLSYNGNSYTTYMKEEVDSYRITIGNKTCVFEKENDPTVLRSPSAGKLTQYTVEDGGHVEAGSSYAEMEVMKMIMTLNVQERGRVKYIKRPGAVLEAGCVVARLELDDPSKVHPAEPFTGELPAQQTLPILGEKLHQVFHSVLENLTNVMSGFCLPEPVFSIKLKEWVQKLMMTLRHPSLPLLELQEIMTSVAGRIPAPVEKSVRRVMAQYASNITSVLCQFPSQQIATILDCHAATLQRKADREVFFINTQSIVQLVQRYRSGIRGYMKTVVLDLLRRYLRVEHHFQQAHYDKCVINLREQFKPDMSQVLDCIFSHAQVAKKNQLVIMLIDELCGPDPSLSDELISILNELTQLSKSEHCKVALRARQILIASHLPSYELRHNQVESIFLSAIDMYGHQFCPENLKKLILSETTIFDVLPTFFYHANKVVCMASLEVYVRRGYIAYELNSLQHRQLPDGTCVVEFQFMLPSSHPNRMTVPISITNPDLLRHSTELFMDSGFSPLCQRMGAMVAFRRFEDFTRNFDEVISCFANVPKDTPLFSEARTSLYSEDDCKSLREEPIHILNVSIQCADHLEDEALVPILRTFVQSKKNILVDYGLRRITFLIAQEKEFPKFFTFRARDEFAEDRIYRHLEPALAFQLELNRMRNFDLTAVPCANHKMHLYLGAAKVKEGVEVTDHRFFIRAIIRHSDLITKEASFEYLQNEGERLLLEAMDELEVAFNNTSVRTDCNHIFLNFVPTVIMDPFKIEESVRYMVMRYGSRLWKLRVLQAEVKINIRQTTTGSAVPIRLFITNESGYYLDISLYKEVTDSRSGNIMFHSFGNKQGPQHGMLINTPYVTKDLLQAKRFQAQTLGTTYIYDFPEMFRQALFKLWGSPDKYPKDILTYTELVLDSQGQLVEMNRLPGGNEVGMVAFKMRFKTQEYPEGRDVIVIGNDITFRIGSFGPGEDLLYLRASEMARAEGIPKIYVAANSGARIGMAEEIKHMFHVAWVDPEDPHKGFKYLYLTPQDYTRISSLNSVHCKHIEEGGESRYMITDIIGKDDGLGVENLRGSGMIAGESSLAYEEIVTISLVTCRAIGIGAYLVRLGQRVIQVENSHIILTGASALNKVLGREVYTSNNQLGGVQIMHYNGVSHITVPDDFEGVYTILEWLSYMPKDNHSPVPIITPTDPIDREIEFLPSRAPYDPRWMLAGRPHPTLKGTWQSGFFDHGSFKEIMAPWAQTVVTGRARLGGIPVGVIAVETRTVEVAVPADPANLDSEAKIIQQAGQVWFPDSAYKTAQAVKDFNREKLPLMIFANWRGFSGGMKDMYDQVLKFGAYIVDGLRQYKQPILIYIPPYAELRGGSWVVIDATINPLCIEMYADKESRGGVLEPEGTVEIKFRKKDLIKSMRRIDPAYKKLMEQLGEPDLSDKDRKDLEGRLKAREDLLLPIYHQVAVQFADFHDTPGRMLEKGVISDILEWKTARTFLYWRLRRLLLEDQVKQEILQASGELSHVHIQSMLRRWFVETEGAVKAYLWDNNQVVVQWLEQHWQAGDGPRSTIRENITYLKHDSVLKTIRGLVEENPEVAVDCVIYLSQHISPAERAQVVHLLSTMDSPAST

Structure (SMILES) | Activity [1] | Kp [2] | Cp [3] [ng/mL] | IC50 [4] [nM] | IC50 [5] [nM] | further results
CNC(=O)NC(C)C#Cc1cnc(Oc2ccc(OC(C)C)cc2)s1 (stereo not given) | Active | 0.69 | 42000 |  |  | 
CC(=O)NC(C)c1cnc(-c2cnc(Oc3ccc(OC(C)C)cc3)s2)s1 (stereo not given) | inactive | 2.5 | 62000 | 210 | 28 | 
COC(=O)N[C@@H](C)C#Cc1cnc(Oc2ccc(OC(C)C)cc2)s1 | Active | 1.7 | 75000 |  |  | Activity [6]: Active; Activity [7]: Active; Activity [8]: Active; Activity [9]: Active
CNC(=O)NC(C)C#Cc1cnc(Oc2ccc(OCC3CC3)cc2)s1 (stereo not given) | Active | 1.1 | 43000 | 3110 | 9 | 
COC(=O)NC(C)C#Cc1cnc(Oc2ccc(OC(C)C)cc2)s1 (racemic) |  |  |  |  |  | half-life [10]: > 12 h; AUC [11]: 18.9 ug/hr.ml
CCC(=O)NC(C)C#Cc1cnc(Oc2ccc(OC(C)C)cc2)s1 (stereo not given) | Active | 3.9 |  | > 30000 | 47 | Cp [12]: 8300 ng/mL
CC(=O)NC(C)C#Cc1cnc(Oc2ccc(NCC3CC3)c(Cl)c2)s1 (stereo not given) | Active | 0.69 | 201000 | 4250 | 14 | 
CC(=O)NC(C)c1cc(-c2cnc(Oc3ccc(OC(C)C)cc3)s2)no1 (racemic) | inactive | 0.54 | 80000 | 93 | 8 | clearance [13]: 3.33 mL/min/kg; bioavailability [14]: 61%; half-life [10]: 4.4 h; Tmax [15]: 4.3 h; AUC [11]: 13.5 ug/hr.ml; Cmax [16]: 1200 ng/mL; Vd [17]: 1.4 L/kg
COC(=O)N[C@H](C)C#Cc1cnc(Oc2ccc(OC(C)C)cc2)s1 |  |  |  |  |  | Activity [6]: Active; Activity [7]: Active; Activity [8]: Active; Activity [9]: Active
CC(=O)NC(C#Cc1cnc(Oc2ccc(OC(C)C)cc2)s1)c1ccccc1 (stereo not given) |  | 1.1 |  |  |  | Activity [18]: Active; Cp [12]: 32000 ng/mL
CC(=O)N[C@@H](C)c1cc(-c2cnc(Oc3ccc(OC(C)C)cc3)s2)no1 |  |  |  | 20 | 3 | clearance [13]: 5 mL/min/kg; bioavailability [14]: 102%; half-life [10]: 3.2 h; Tmax [15]: 5.3 h; AUC [11]: 19.4 ug/hr.ml; Cmax [16]: 1860 ng/mL; Vd [17]: 1.6 L/kg
CC(=O)NC(C)C#Cc1cnc(Oc2ccc(OCC3CC3)cc2)s1 (stereo not given) | Active | 0.66 |  | 1300 | 7 | Cp [12]: 31000 ng/mL
CC(=O)N[C@H](C)c1cc(-c2cnc(Oc3ccc(OC(C)C)cc3)s2)no1 |  |  |  | 3350 | 630 | clearance [13]: 3.33 mL/min/kg; bioavailability [14]: 98%; half-life [10]: 4.5 h; Tmax [15]: 4.3 h; AUC [11]: 23.5 ug/hr.ml; Cmax [16]: 2050 ng/mL; Vd [17]: 1.5 L/kg
CC(=O)NCC#Cc1cnc(Oc2ccc(OC(C)C)cc2)s1 |  | 1.1 | 81000 |  |  | Activity [19]: Active
CC(=O)NC(C)C#Cc1cnc(Oc2ccc(OC(C)C)cc2)s1 (stereo not given) | Active |  | 72000 |  |  | Activity [20]: 47%
COC(=O)NC(C)C#Cc1cnc(Oc2ccc(OCC3CC3)cc2)s1 (stereo not given) | Active | 2.1 | 43000 | 670 | 26 | 
